From ChEMBL document CHEMBL3091366, “New 5-Aryl-1H-imidazoles display in vitro antitumor activity against apoptosis-resistant cancer models, including melanomas, through mitochondrial targeting” (J Med Chem, 2013)
Active and inactive are the calls of the source. The rule behind the calls is not given here.

Tests used:
NHDF = assay: Cytotoxicity against human NHDF cells assessed as growth inhibition after 72 hrs by MTT-based colorimetric assay; assay type: cell-based
Summary of the method: (§1)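 MTT colorimetric assay, 72 h exposure to the fumarate salt. Read-out is reduction of MTT to formazan by living cells. IC50 is the concentration that reduces the whole cell population by 50%. Six replicates per condition. Where compounds were not tested on every line, apoptosis-sensitive lines were PC3, MCF-7, LoVo and B16F10, and apoptosis-resistant lines were U373, T98G, A549 and SK-MEL-28.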

U-251 = assay: Cytotoxicity against human U251 cells assessed as residual growth at 10 uM; assay type: functional
[1] = Cytotoxicity against human Hs578T cells assessed as residual growth at 10 uM; assay type: functional, Hs-578T
SK-MEL-28 [2] = assay: Cytotoxicity against apoptotic-resistant human SK-MEL-28 cells assessed as cell death at 5 uM after 72 hrs by quantitative videomicroscopy; assay type: functional, cell-based
Summary of the method: (§2)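 SK-MEL-28 cells exposed to 5 µM for 24, 48 and 72 h. Cell cycle was read by flow cytometry with propidium iodide plus TUNEL double staining (APO-Direct kit), in quadruplicate. Videomicroscopy photographed each field every 4 min over 72 h. Global growth is cells at a time point divided by cells at time 0; the treated/control ratio gives GGR. Cell death was judged from morphology. Run twice, in triplicate and in quadruplicate.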

RPMI-8226 = assay: Cytotoxicity against human RPMI8226 cells assessed as residual growth at 10 uM; assay type: functional
Melanoma cell = assay: Cytotoxicity against human Melanoma cells assessed as growth inhibition after 72 hrs by MTT-based colorimetric assay; assay type: functional
Summary of the method: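 Eleven human primary melanoma cultures treated for 72 h with the fumarate salt. Growth inhibition read by colorimetric MTT assay, with IC50 taken as 50% reduction of the cell population. Maximal concentration tested was 100 µM. Run once in sextuplicate.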

HOP-62 = assay: Cytotoxicity against human HOP62 cells assessed as residual growth at 10 uM; assay type: functional
HL-60(TB) = assay: Cytotoxicity against human HL-60(TB) cells assessed as residual growth at 10 uM; assay type: functional
SN12C = assay: Cytotoxicity against human SN12C cells assessed as residual growth at 10 uM; assay type: functional
MOLT-4 = assay: Cytotoxicity against human MOLT4 cells assessed as residual growth at 10 uM; assay type: functional
PC-3 [3] = assay: Cytotoxicity against apoptotic-sensitive human PC3 cells assessed as growth inhibition after 72 hrs by MTT-based colorimetric assay; assay type: functional, cell-based; settings: Homo sapiens, PC-3, 72 h; summary of the method: as §1
MCF7 = assay: Cytotoxicity against human MCF7 cells assessed as residual growth at 10 uM; assay type: functional
[4] = Cytotoxicity against human EKVX cells assessed as residual growth at 10 uM; assay type: functional
OVCAR-8 = assay: Cytotoxicity against human OVCAR8 cells assessed as residual growth at 10 uM; assay type: functional
SK-MEL-28 [5] = assay: Cytostatic activity against apoptotic-resistant human SK-MEL-28 cells assessed as growth inhibition at 5 uM after 48 to 72 hrs by quantitative videomicroscopy; assay type: functional; settings: read-out: GI; summary of the method: as §2
DU-145 = assay: Cytotoxicity against human DU145 cells assessed as residual growth at 10 uM; assay type: functional
SNB-19 = assay: Cytotoxicity against human SNB19 cells assessed as residual growth at 10 uM; assay type: functional
ACHN = assay: Cytotoxicity against human ACHN cells assessed as residual growth at 10 uM; assay type: functional
HOP-92 = assay: Cytotoxicity against human HOP92 cells assessed as residual growth at 10 uM; assay type: functional
MDA-MB-231 = assay: Cytotoxicity against human MDA-MB-231 cells assessed as residual growth at 10 uM; assay type: functional
T47D = assay: Cytotoxicity against human T47D cells assessed as residual growth at 10 uM; assay type: functional
KM12 = assay: Cytotoxicity against human KM12 cells assessed as residual growth at 10 uM; assay type: functional
PC-3 [6] = assay: Cytotoxicity against human PC3 cells assessed as residual growth at 10 uM; assay type: functional
A498 = assay: Cytotoxicity against human A498 cells assessed as residual growth at 10 uM; assay type: functional
COLO 205 = assay: Cytotoxicity against human COLO205 cells assessed as residual growth at 10 uM; assay type: functional
TK-10 = assay: Cytotoxicity against human TK10 cells assessed as residual growth at 10 uM; assay type: functional
HCT-15 = assay: Cytotoxicity against human HCT15 cells assessed as residual growth at 10 uM; assay type: functional
[7] = Cytotoxicity against human OVCAR4 cells assessed as residual growth at 10 uM; assay type: functional, OVCAR-4
T98G = assay: Cytotoxicity against apoptotic-resistant human T98G cells assessed as growth inhibition after 72 hrs by MTT-based colorimetric assay; assay type: functional, cell-based; settings: Homo sapiens, T98G, 72 h; summary of the method: as §1
NCI-H522 = assay: Cytotoxicity against human NCI-H522 cells assessed as residual growth at 10 uM; assay type: functional
[8] = Cytotoxicity against apoptotic-resistant human U373 cells assessed as growth inhibition after 72 hrs by MTT-based colorimetric assay; assay type: functional, cell-based, U-373MG ATCC; settings: Homo sapiens, U373 MG, 72 h; summary of the method: as §1
A549 = assay: Cytotoxicity against human A549 cells assessed as residual growth at 10 uM; assay type: functional
LoVo = assay: Cytotoxicity against apoptotic-sensitive human LoVo cells assessed as growth inhibition after 72 hrs by MTT-based colorimetric assay; assay type: functional, cell-based; settings: Homo sapiens, LoVo, 72 h; summary of the method: as §1
UACC-62 = assay: Cytotoxicity against human UACC62 cells assessed as residual growth at 10 uM; assay type: functional
SK-MEL-5 = assay: Cytotoxicity against human SK-MEL-5 cells assessed as residual growth at 10 uM; assay type: functional
[9] = Cytotoxicity against human UACC257 cells assessed as residual growth at 10 uM; assay type: functional, UACC-257
SK-MEL-28 [10] = assay: Induction of apoptosis in apoptotic-resistant human SK-MEL-28 cells at 5 uM after 24 to 72 hrs by TUNEL staining-based flow cytometry; assay type: functional, cell-based
Summary of the method: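 SKMEL-28 cells treated with 5 µM for 24, 48 and 72 h; apoptosis by TUNEL plus propidium iodide staining (APO-Direct kit) read by flow cytometry. Kit negative/positive controls, plus PC-3 cells untreated or given 1 µM narciclasine 72 h as internal controls. Quadruplicate (kit controls singlet); mean ± SEM.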

M14 = assay: Cytotoxicity against human M14 cells assessed as residual growth at 10 uM; assay type: functional
MDA-MB-468 = assay: Cytotoxicity against human MDA-MB-468 cells assessed as residual growth at 10 uM; assay type: functional
SK-OV-3 = assay: Cytotoxicity against human SKOV3 cells assessed as residual growth at 10 uM; assay type: functional
K562 = assay: Cytotoxicity against human K562 cells assessed as residual growth at 10 uM; assay type: functional

C=CCCCCOc1ccccc1-c1cnc(OCCCCC=C)n1C
IC50 (NHDF): 36 µM | Activity (U-251): 68.59% | Activity [1]: 66.38% | Activity (SK-MEL-28 [2]): inactive | Activity (RPMI-8226): 80.75% | Activity (Melanoma cell): Active | Activity (HOP-62): 77.15% | Activity (HL-60(TB)): 66.52% | Activity (SN12C): 91.09% | Activity (MOLT-4): 91.38% | IC50 (PC-3 [3]): 9 µM | Activity (MCF7): 42.18% | Activity [4]: 85.23% | Activity (OVCAR-8): 83.91% | inhibition of growth at 5 µM (SK-MEL-28 [5]): 50% | Activity (DU-145): 92.64% | Activity (SNB-19): 91.08% | Activity (ACHN): 84.54% | Activity (HOP-92): 75.18% | Activity (MDA-MB-231): 66.46% | Activity (T47D): 61.88% | Activity (KM12): 38.37% | Activity (PC-3 [6]): 73.54% | Activity (A498): 51.15% | Activity (COLO 205): 46.04% | Activity (TK-10): 74.98% | Activity (HCT-15): 52.21% | Activity [7]: 97.91% | IC50 (T98G): 4 µM | Activity (NCI-H522): 12.63% | IC50 [8]: 7 µM | Activity (A549): 50.25% | IC50 (LoVo): 5 µM | Activity (UACC-62): 55.73% | Activity (SK-MEL-5): 83.67% | Activity [9]: 66.63% | Activity (SK-MEL-28 [10]): inactive | Activity (M14): 72.63% | Activity (MDA-MB-468): 25.48% | Activity (SK-OV-3): 74.99% | Activity (K562): 30.53%
